Source: ChEMBL document CHEMBL4402567, “Structure-Activity Relationship Studies on Diversified Salicylamide Derivatives as Potent Inhibitors of Human Adenovirus Infection” (J Med Chem, 2020)
pIC50: −log10 of the molar value.

Assays:
Human adenovirus 5 [1] = assay: Antiviral activity against Human adenovirus 5 infected in 293beta5 cells assessed as inhibition of plaque formation incubated for 7 days by GFP reporter gene assay; format: functional, organism-based; settings: Human mastadenovirus C, 293beta5, 168 h
In short: (§1)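 HAdV5-GFP plaque assay in 293β5 cells at low MOI. Inhibition is expressed as percent of the infected control, with single-dose screening at 10 μM. Compounds giving >90% inhibition went on to IC50 determination. Values are means ± SD of triplicate samples from three independent experiments.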

[2] = Cytotoxicity against human A549 cells assessed as reduction in cell viability after 48 hrs by alamar blue assay; format: cell-based
[3] = Selectivity index, ratio of CC50 for cytotoxicity against human A549 cells to IC50 for antiviral activity against Human adenovirus 5 infected in 293beta5 cells assessed as inhibition of plaque formation after 7 days; format: toxicity, cell-based; settings: read-out: Ratio CC50/IC50
Human adenovirus 5 [4] = assay: Antiviral activity against Human adenovirus 5 infected in 293beta5 cells assessed as inhibition of plaque formation at 10 uM incubated for 7 days by GFP reporter gene assay relative to control; format: functional; settings: Human mastadenovirus C, 293beta5, 168 h; in short: as §1
Human adenovirus 5 [5] = assay: Antiviral activity against Human adenovirus 5 infected in human A549 cells assessed as inhibition of viral entry at 50 uM after 48 hrs by GFP reporter gene based assay relative to control; format: functional; settings: Human mastadenovirus C, A549, 48 h
In short: (§2)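 Entry assay in A549 epithelial cells infected with HAdV5-GFP at high MOI, with compound present throughout and 48 h incubation. GFP expression is the read-out.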

Human adenovirus 5 [6] = assay: Antiviral activity against Human adenovirus 5 infected in human A549 cells assessed as fold reduction in virus yield at 5 uM after 48 hrs endpoint dilution method relative to control; format: functional
Human adenovirus 5 [7] = assay: Antiviral activity against Human adenovirus 5 infected in 293beta5 cells assessed as inhibition of viral infection at 5 uM preincubated for 60 mins followed by viral infection by GFP reporter gene assay relative to control; format: functional; settings: Human mastadenovirus C
Human adenovirus 5 [8] = assay: Antiviral activity against Human adenovirus 5 infected in 293beta5 cells assessed as inhibition of viral infection at 5 uM measured after 2 hrs post infection by gene assay relative to control; format: functional; settings: Human mastadenovirus C, 293beta5, 2 h
Human adenovirus 5 [9] = assay: Antiviral activity against Human adenovirus 5 infected in human A549 cells asssessed as inhibition of viral entry by measuring nuclear-associated viral genome level at 5 uM after 45 mins by RT-PCR analysis (reference value: 100.24 +/- 2.77%); format: functional; design: scale not given: the % may be the effect or the level left
In short: (§3)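 Nuclear HAdV genome levels in treated cells were quantified at 45 min post-infection and compared with DMSO-treated cells. […] Bars are means ± SD of triplicate samples.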

Human adenovirus 5 [10] = assay: Antiviral activity against Human adenovirus 5 infected in human A549 cells assessed as inhibition of viral DNA replication by measuring number of viral DNA copies at 5 uM after 24 hrs by RT-qPCR analysis (reference value: 100 +/- 1.55%); format: functional; design: scale not given: the % may be the effect or the level left
Human adenovirus 5 [11] = assay: Antiviral activity against Human adenovirus 5 infected in human A549 cells assessed as inhibition of viral DNA replication at 5 uM after 24 hrs by RT-qPCR analysis relative to control; format: functional; settings: Human mastadenovirus C, A549, 24 h
Human adenovirus 5 [12] = assay: Antiviral activity against Human adenovirus 5 infected in human A549 cells assessed as inhibition of viral entry after 48 hrs by GFP reporter gene based assay; format: functional, organism-based; settings: Human mastadenovirus C, A549, 48 h; in short: as §2
Human adenovirus 5 [13] = assay: Antiviral activity against Human adenovirus 5 infected in human A549 cells assessed as fold reduction in virus yield at 50 uM after 48 hrs endpoint dilution method relative to control; format: functional
Human adenovirus 5 [14] = assay: Antiviral activity against Human adenovirus 5 infected in 293beta5 cells assessed as inhibition of viral replication at 10 uM measured immediately post infection by GFP reporter gene assay relative to control; format: functional; settings: Human mastadenovirus C
Human adenovirus 5 [15] = assay: Antiviral activity against Human adenovirus 5 infected in human A549 cells asssessed as inhibition of viral entry by measuring nuclear-associated viral genome level at 50 uM after 45 mins by RT-PCR analysis (reference value: 100.24 +/- 2.77%); format: functional; design: scale not given: the % may be the effect or the level left; in short: as §3
Human adenovirus 5 [16] = assay: Antiviral activity against Human adenovirus 5 infected in human A549 cells assessed as inhibition of viral DNA replication by measuring number of viral DNA copies at 50 uM after 24 hrs by RT-qPCR analysis (reference value: 100 +/- 1.55%); format: functional; design: scale not given: the % may be the effect or the level left

Structure (SMILES) | pIC50 (Human adenovirus 5 [1]) | CC50 at 48 h [2] [µM] | selectivity ratio at 168 h [3] | inhibition at 10 µM (Human adenovirus 5 [4]) [%] | further results
CS(=O)(=O)Nc1ccc(Cl)cc1C(=O)NCC(=O)Nc1ccc([N+](=O)[O-])cc1Cl | 5.02 | 141 | 14.6 | – | –
C[C@@H](NC(=O)c1cc(Cl)ccc1O)c1ccc(Cl)cc1 | – | 31.1 | – | 100 | –
O=C(NCc1ccc(C(F)(F)F)cc1)c1cc(Cl)ccc1O | 5.59 | 23.9 | 9.2 | – | –
Cc1ccc(CNC(=O)c2cc(Cl)ccc2O)cc1 | 5.09 | 87.7 | 10.8 | – | –
C[C@H](NC(=O)c1cc(Cl)ccc1O)c1ccccc1 | 5.60 | 199 | 78.5 | 100 | –
O=C(N[C@@H](Cc1ccccc1)C(=O)Nc1ccc([N+](=O)[O-])cc1Cl)c1cc(Cl)ccc1O | 5.15 | 15.2 | – | 100 | –
O=C(Nc1cc(F)cc(C(F)(F)F)c1)c1cccc(Cl)c1 | 5.25 | 38.6 | 6.9 | – | –
O=C(Nc1cc(C(F)(F)F)cc(C(F)(F)F)c1)c1cc(Cl)ccc1O [IMD-0354] | 7.22 | 4.1 | 68.3 | 100 | –
C[C@@H](NC(=O)c1cc(Cl)ccc1O)c1ccc(F)cc1 | 5.52 | > 200 | > 66.2 | 100 | –
CC(C)(C)OC(=O)CC[C@H](NC(=O)c1cc(Cl)ccc1O)C(=O)Nc1ccc([N+](=O)[O-])cc1Cl | 6.17 | 22.9 | 34.2 | – | –
CC(C)(NC(=O)c1cc(Cl)ccc1O)c1ccc(F)cc1 | 5.46 | > 200 | > 57.8 | 100 | –
O=C(Nc1ccc([N+](=O)[O-])cc1)c1cc(Cl)ccc1O | 6.96 | – | – | – | inhibition at 50 µM (Human adenovirus 5 [5]): 100%; fold change (FC) (Human adenovirus 5 [6]): 137; inhibition at 5 µM (Human adenovirus 5 [7]): > 50%; inhibition at 5 µM (Human adenovirus 5 [8]): > 50%; Activity (Human adenovirus 5 [9]): 15.48%; Activity (Human adenovirus 5 [10]): 0.51%; inhibition at 5 µM (Human adenovirus 5 [11]): > 90%
O=C(NCc1ccc(C(F)(F)F)c(F)c1)c1cc(Cl)ccc1O | 5.85 | 22.3 | 15.9 | – | –
O=C(NCc1cc(F)cc(C(F)(F)F)c1)c1cc(Cl)ccc1O | 5.62 | 36.3 | 15.1 | – | –
O=C(Cc1cc(Cl)ccc1O)Nc1cc(F)cc(C(F)(F)F)c1 | 5.31 | 23.7 | 4.8 | – | –
C[C@@H](NC(=O)c1cc(Cl)ccc1O)c1ccccc1 | – | 84.6 | – | 100 | –
CC(C)[C@H](NC(=O)c1cc(Cl)ccc1O)C(=O)Nc1ccc(F)c(F)c1 | 5.53 | 95 | 32.1 | – | –
O=C(NCc1ccc([N+](=O)[O-])cc1)c1cc(Cl)ccc1O | 5.18 | 175 | 26.7 | – | –
O=C(NCc1ccc(C(F)(F)F)cc1F)c1cc(Cl)ccc1O | 5.88 | 45.6 | 34.6 | – | –
O=C(NCc1ccc(Cl)cc1Cl)c1cc(Cl)ccc1O | 5.76 | 30.9 | 17.9 | – | –
O=C(Nc1ccc(F)c(F)c1)c1cc(Cl)ccc1O | 6.57 | 8 | 29.6 | 100 | –

Structure (SMILES) | pIC50 (Human adenovirus 5 [1]) | CC50 at 48 h [2] [µM] | selectivity ratio at 168 h [3] | inhibition at 10 µM (Human adenovirus 5 [4]) [%] | further results
O=C(Nc1ccc([N+](=O)[O-])cc1Cl)c1cc(Cl)ccc1O [NICLOSAMIDE] | 6.22 | – | – | 100 | inhibition at 50 µM (Human adenovirus 5 [5]): 100%; pIC50 (Human adenovirus 5 [12]): 5.91; fold change (FC) (Human adenovirus 5 [6]): 82; Activity (Human adenovirus 5 [9]): 49.51%; Activity (Human adenovirus 5 [10]): 0.05%
O=C(NCCc1ccc(F)cc1)c1cc(Cl)ccc1O | 5.40 | 154 | 39.1 | – | –
O=C(Nc1cc(F)cc(C(F)(F)F)c1)c1ccccc1O | 5.97 | 16.3 | 15.2 | – | –
CC[C@@H](C)[C@H](NC(=O)c1cc(Cl)ccc1O)C(=O)Nc1ccc([N+](=O)[O-])cc1Cl | 6.80 | 20.2 | 128 | – | pIC50 (Human adenovirus 5 [12]): 5.60; fold change (FC) (Human adenovirus 5 [6]): 10; inhibition at 5 µM (Human adenovirus 5 [7]): > 50%; inhibition at 5 µM (Human adenovirus 5 [8]): > 50%; Activity (Human adenovirus 5 [9]): 0.54%; Activity (Human adenovirus 5 [10]): 2.33%; inhibition at 5 µM (Human adenovirus 5 [11]): > 90%
O=C(NCc1ccc([N+](=O)[O-])cc1Cl)c1cc(Cl)ccc1O | 5.85 | 51.4 | 36.7 | 100 | –
O=C(NCc1ccc(Cl)cc1)c1cc(Cl)ccc1O | 5.45 | 27.1 | 7.6 | – | –
CN(Cc1ccc(F)cc1)C(=O)c1cc(Cl)ccc1O | – | – | – | 0 | –
O=C(Cc1cc(Cl)ccc1O)Nc1ccc([N+](=O)[O-])cc1Cl | – | – | – | 0 | –
O=C(NCc1ccc(F)cc1Cl)c1cc(Cl)ccc1O | 5.59 | 30.9 | 12.1 | – | –
C[C@H](NC(=O)c1cc(Cl)ccc1O)C(=O)Nc1ccc([N+](=O)[O-])cc1Cl | 5.41 | 100 | 26 | – | –
O=C(Nc1cc([N+](=O)[O-])ccc1F)c1cc(Cl)ccc1O | 6.51 | 8.1 | 26.2 | 100 | –
CC(C)[C@H](NC(=O)c1cc(Cl)ccc1O)C(=O)Nc1cc(F)cc(C(F)(F)F)c1 | 6.18 | 43 | 65.2 | – | –
O=C(Nc1ccc([N+](=O)[O-])c(Cl)c1)c1cc(Cl)ccc1O | 6.00 | – | – | 100 | –
Cc1ccc(O)c(C(=O)Nc2cc(F)cc(C(F)(F)F)c2)c1 | 6.19 | 15.2 | 23.3 | – | –
O=C(Nc1cc(F)cc(C(F)(F)F)c1)c1cc(Cl)ccc1O | 6.74 | 120 | 667 | 100 | inhibition at 50 µM (Human adenovirus 5 [5]): 100%; pIC50 (Human adenovirus 5 [12]): 5.65; fold change (FC) (Human adenovirus 5 [13]): 989; inhibition at 10 µM (Human adenovirus 5 [14]): < 50%; Activity (Human adenovirus 5 [15]): 66.96%; Activity (Human adenovirus 5 [16]): 82.41%
O=C(CNC(=O)c1cc(Cl)ccc1O)Nc1ccc([N+](=O)[O-])cc1Cl | 5.61 | 129 | 53.2 | 100 | –
O=C(Nc1cc(F)cc(C(F)(F)F)c1)c1ccc(Cl)cc1O | 6.96 | 20.6 | 187 | – | inhibition at 50 µM (Human adenovirus 5 [5]): 100%; pIC50 (Human adenovirus 5 [12]): 6.59; fold change (FC) (Human adenovirus 5 [6]): 385; inhibition at 5 µM (Human adenovirus 5 [7]): > 50%; inhibition at 5 µM (Human adenovirus 5 [8]): > 50%; Activity (Human adenovirus 5 [9]): 54.74%; Activity (Human adenovirus 5 [10]): 68.17%
O=C(N[C@@H](Cc1ccccc1)C(=O)Nc1cc(C(F)(F)F)cc(C(F)(F)F)c1)c1cc(Cl)ccc1O | 6.40 | 17.9 | 44.9 | – | –
CC(C)[C@H](NC(=O)c1cc(Cl)ccc1O)C(=O)Nc1cc(C(F)(F)F)cc(C(F)(F)F)c1 | 6.40 | 30.9 | 77.4 | – | –
CC(C)[C@H](NC(=O)c1cc(Cl)ccc1O)C(=O)Nc1ccc([N+](=O)[O-])cc1Cl | 6.35 | 200 | 444 | 100 | pIC50 (Human adenovirus 5 [12]): 4.95; fold change (FC) (Human adenovirus 5 [13]): 213; inhibition at 10 µM (Human adenovirus 5 [14]): < 50%; Activity (Human adenovirus 5 [15]): 91.82%; Activity (Human adenovirus 5 [16]): 60.09%
